Assay results reported in ChEMBL document CHEMBL1150415 (J Med Chem, 2008).
Activity calls are given as the source filed them. No cut-off for these calls is given here.

Legend:
Blood = assay: Inhibition of TXB2 production in Sprague-Dawley rat whole blood; assay type: functional, tissue-based
Summary of the method: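 Rat whole blood stimulated with calcium ionophore A23187 at 5 µM, with thromboxane B2 measured. Each run gives the mean of triplicate assays, and values come from at least two runs.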

[1] = Inhibition of cytosolic phospholipase A2alpha by GLU micelle assay
Summary of the method: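 Micellar assay with 7-hydroxycoumarinyl-γ-linolenate (GLU) substrate, presenting inhibitor and substrate to the enzyme in high-lipid micelles. Each run gives the mean of duplicate assays, and values come from at least two runs.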

Rattus norvegicus [2] = assay: Inhibition of carrageenan-induced paw edema in Sprague-Dawley rat administered 2 hrs before carrageenan challenge at 10 mg/kg, po; details: read-out: INH
MC9 [3] = assay: Inhibition of PGF2alpha production in mouse MC9 cells; assay type: functional, cell-based
MC9 [4] = assay: Inhibition of PGF2apha production in arachidonic acid-stimulated mouse MC9 cells; assay type: functional, cell-based
[5] = Plasma clearance in Sprague-Dawley rat at 2 mg/kg, iv; assay type: ADME, organism-based; set-up: dose 2 mg/kg, route intravenous
[6] = Plasma concentration in adjuvant-induced arthritis Lewis rat model at 5 mg/kg, po after 4 hrs; assay type: ADME, organism-based; set-up: dose 5 mg/kg, route oral
Rattus norvegicus [7] = assay: Inhibition of PGE2 production in carrageenan-stimulated rat air pouch model at 2 mg/kg, ip after 6 hrs; assay type: functional; details: route intraperitoneal
Summary of the method: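 Rats given an intraperitoneal dose. Carrageenan was injected into a preformed air pouch, contents were collected 6 h later, and PGE2 was quantified.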

Rattus norvegicus [8] = assay: Reduction in cartilage damage in Freund's adjuvant-induced arthritis Lewis rat model at 5 mg/kg, po for 11 days; assay type: functional, organism-based; set-up: dose 5 mg/kg
Summary of the method: (§1)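 Arthritis was induced in Lewis rats by intradermal complete Freund's adjuvant at the base of the tail. Oral treatment began on day 8, when mean clinical joint scores were 12, and continued for 11 days. Tarsal joints were taken at necropsy and lesions were scored histologically in blinded fashion.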

[9] = Plasma concentration in adjuvant-induced arthritis Lewis rat model at 5 mg/kg, po after 16 hrs; assay type: ADME, organism-based; set-up: dose 5 mg/kg, route oral
Rattus norvegicus [10] = assay: Reduction in synovitis damage in Freund's adjuvant-induced arthritis Lewis rat model at 5 mg/kg, po for 11 days; assay type: functional, organism-based; set-up: dose 5 mg/kg; summary of the method: as §1
Rattus norvegicus [11] = assay: Inhibition of carrageenan-induced paw edema in Sprague-Dawley rat administered 2 hrs before carrageenan challenge at 25 mg/kg, po; assay type: functional
MC9 [12] = assay: Inhibition of leukotrienes production in mouse MC9 cells; assay type: functional, cell-based
Summary of the method: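 Murine MC-9 mast cells stimulated through the IgE receptor to release arachidonic acid. Leukotriene production (5-LO pathway) was quantified.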

MC9 [13] = assay: Inhibition of LTB4 production in mouse MC9 cells; assay type: functional, cell-based

| SMILES | IC50 (Blood) [nM] | IC50 [1] [nM] | also measured |
| --- | --- | --- | --- |
| O=C(O)CCc1ccc(S(=O)(=O)CCc2c(CCNS(=O)(=O)Cc3c(F)cccc3F)n(C(c3ccccc3)c3ccccc3)c3ccc(Cl)cc23)cc1 | 20 | 70 | – |
| COc1ccc2cc([C@H](C)C(=O)O)ccc2c1 [NAPROXEN] | – | – | inhibition in vivo at 10 mg/kg (Rattus norvegicus [2]): 50%; IC50 (MC9 [3]): 200 nM; IC50 (MC9 [4]): 330 nM |
| O=C(O)CCc1ccc(Cc2c(CCNS(=O)(=O)Cc3ccccc3)n(C(c3ccccc3)c3ccccc3)c3ccc(Cl)cc23)cc1 | 900 | 2000 | – |
| CN(CCc1c(CCNS(=O)(=O)Cc2ccccc2)n(C(c2ccccc2)c2ccccc2)c2ccc(Cl)cc12)c1ccc(C(=O)O)cc1 | 1800 | 4300 | – |
| O=C(O)COc1ccc(Cc2c(CCNS(=O)(=O)Cc3ccccc3)n(C(c3ccccc3)c3ccccc3)c3ccc(Cl)cc23)cc1 | > 10000 | 7000 | – |
| Cc1ccc(-c2cc(C(F)(F)F)nn2-c2ccc(S(N)(=O)=O)cc2)cc1 [CELECOXIB] | – | – | concentration at 4 h [6]: 1130 ng/mL; IC50 (MC9 [3]): 400 nM; inhibition in vivo at 2 mg/kg (Rattus norvegicus [7]): 90%; Activity (Rattus norvegicus [8]): Active; concentration at 16 h [9]: 129 ng/mL; Activity (Rattus norvegicus [10]): Active; IC50 (MC9 [4]): 300 nM; inhibition in vivo at 25 mg/kg (Rattus norvegicus [11]): 37% |
| O=C(O)c1ccc(CCCc2c(CCNS(=O)(=O)Cc3c(F)cccc3F)n(C(c3ccccc3)c3ccccc3)c3ccc(Cl)cc23)cc1 | 360 | 60 | – |
| O=C(O)CCc1ccc(S(=O)(=O)CCc2c(CCNS(=O)(=O)Cc3ccccc3Cl)n(C(c3ccccc3)c3ccccc3)c3ccc(Cl)cc23)cc1 | 20 | 10 | clearance [5]: 63 mL/min/kg |
| O=C(O)c1ccc(S(=O)(=O)CCc2c(CCNS(=O)(=O)Cc3c(F)cccc3F)n(C(c3ccccc3)c3ccccc3)c3ccc(Cl)cc23)cc1 | 150 | 20 | clearance [5]: 186 mL/min/kg |
| O=C(O)c1ccc(S(=O)(=O)CCc2c(CCNS(=O)(=O)Cc3ccc(Cl)c(Cl)c3)n(C(c3ccccc3)c3ccccc3)c3ccc(Cl)cc23)cc1 | 150 | 20 | clearance [5]: 19 mL/min/kg |
| O=C(O)CCc1ccc(S(=O)(=O)CCc2c(CCNS(=O)(=O)Cc3ccc(Cl)c(Cl)c3)n(C(c3ccccc3)c3ccccc3)c3ccc(Cl)cc23)cc1 | 40 | 40 | clearance [5]: 10 mL/min/kg |
| O=C(O)c1ccc(S(=O)(=O)CCc2c(CCNS(=O)(=O)Cc3ccccc3)n(C(c3ccccc3)c3ccccc3)c3ccc(Cl)cc23)cc1 | 80 | 20 | clearance [5]: 54 mL/min/kg |
| Cc1cccc(C)c1CS(=O)(=O)NCCc1c(CCS(=O)(=O)c2ccc(C(=O)O)cc2)c2cc(Cl)ccc2n1C(c1ccccc1)c1ccccc1 | 70 | 4 | clearance [5]: 25 mL/min/kg |
| CC(c1cc2ccccc2s1)N(O)C(N)=O (configuration not stated) [ZILEUTON] | – | – | Activity (MC9 [12]): Active; IC50 (MC9 [13]): 550 nM |
| O=C(O)CCc1ccc(S(=O)(=O)CCc2c(CCNS(=O)(=O)Cc3ccccc3)n(C(c3ccccc3)c3ccccc3)c3ccc(Cl)cc23)cc1 | 20 | 30 | clearance [5]: 150 mL/min/kg |
| O=C(O)Cc1nc(CCCc2c(CCNS(=O)(=O)Cc3ccccc3)n(C(c3ccccc3)c3ccccc3)c3ccc(Cl)cc23)no1 | – | > 20000 | – |

Now from value to compound, other results behind:

| IC50 (Blood) [nM] | IC50 [1] [nM] | SMILES | also measured |
| --- | --- | --- | --- |
| 160 | 300 | N#Cc1cccc(CS(=O)(=O)NCCc2c(CCOc3ccc(C(=O)O)cc3)c3cc(Cl)ccc3n2C(c2ccccc2)c2ccccc2)c1 | – |
| 80 | 180 | O=C(O)c1ccc(OCCc2c(CCNS(=O)(=O)Cc3c(F)cccc3F)n(C(c3ccccc3)c3ccccc3)c3ccc(Cl)cc23)cc1 | clearance [5]: 32 mL/min/kg |
| 60 | 10 | O=C(O)c1ccc(S(=O)(=O)CCc2c(CCNS(=O)(=O)Cc3ccccc3Cl)n(C(c3ccccc3)c3ccccc3)c3ccc(Cl)cc23)cc1 | – |
| – | 110 | O=C(O)c1ccc(OCCc2c(CCNS(=O)(=O)Cc3ccccc3)n(C(c3ccccc3)c3ccccc3)c3ccc(Cl)cc23)cc1 | – |
| 150 | 260 | N#Cc1ccc(CS(=O)(=O)NCCc2c(CCOc3ccc(C(=O)O)cc3)c3cc(Cl)ccc3n2C(c2ccccc2)c2ccccc2)cc1 | – |
| 70 | 190 | O=C(O)CCc1ccc(OCCc2c(CCNS(=O)(=O)Cc3ccccc3)n(C(c3ccccc3)c3ccccc3)c3ccc(Cl)cc23)cc1 | – |
| 50 | 50 | O=C(O)c1ccc(OCCc2c(CCNS(=O)(=O)Cc3ccccc3Cl)n(C(c3ccccc3)c3ccccc3)c3ccc(Cl)cc23)cc1 | – |
| 70 | 70 | O=C(O)c1ccc(CCCc2c(CCNS(=O)(=O)Cc3ccccc3)n(C(c3ccccc3)c3ccccc3)c3ccc(Cl)cc23)cc1 | – |
| 30 | 30 | Cc1cccc(C)c1CS(=O)(=O)NCCc1c(CCOc2ccc(C(=O)O)cc2)c2cc(Cl)ccc2n1C(c1ccccc1)c1ccccc1 | clearance [5]: 13 mL/min/kg |
| 90 | 160 | O=C(O)c1ccc(OCCc2c(CCNS(=O)(=O)Cc3ccc([N+](=O)[O-])cc3)n(C(c3ccccc3)c3ccccc3)c3ccc(Cl)cc23)cc1 | – |
| 20 | 30 | Cc1ccccc1CS(=O)(=O)NCCc1c(CCCc2ccc(C(=O)O)cc2)c2cc(Cl)ccc2n1C(c1ccccc1)c1ccccc1 | clearance [5]: 6 mL/min/kg |
| 70 | 110 | O=C(O)c1ccc(OCCc2c(CCNS(=O)(=O)Cc3cccc([N+](=O)[O-])c3)n(C(c3ccccc3)c3ccccc3)c3ccc(Cl)cc23)cc1 | – |
| 140 | 230 | O=C(O)c1ccc(OCCc2c(CCNS(=O)(=O)Cc3ccc4ccccc4c3)n(C(c3ccccc3)c3ccccc3)c3ccc(Cl)cc23)cc1 | – |
| 400 | 680 | O=C(O)c1ccc(NCCc2c(CCNS(=O)(=O)Cc3ccccc3)n(C(c3ccccc3)c3ccccc3)c3ccc(Cl)cc23)cc1 | – |
| 30 | 20 | O=C(O)c1ccc(CCCc2c(CCNS(=O)(=O)Cc3ccccc3Cl)n(C(c3ccccc3)c3ccccc3)c3ccc(Cl)cc23)cc1 | clearance [5]: 7 mL/min/kg |
| 340 | 180 | O=C(O)c1ccc(OCCc2c(CCNS(=O)(=O)Cc3ccncc3)n(C(c3ccccc3)c3ccccc3)c3ccc(Cl)cc23)cc1 | – |
| 70 | 60 | N#Cc1ccccc1CS(=O)(=O)NCCc1c(CCOc2ccc(C(=O)O)cc2)c2cc(Cl)ccc2n1C(c1ccccc1)c1ccccc1 | – |
| 350 | 400 | O=C(O)c1ccc(OCCc2c(CCNS(=O)(=O)Cc3ccccn3)n(C(c3ccccc3)c3ccccc3)c3ccc(Cl)cc23)cc1 | – |
| 30 | 60 | Cc1ccccc1CS(=O)(=O)NCCc1c(CCOc2ccc(C(=O)O)cc2)c2cc(Cl)ccc2n1C(c1ccccc1)c1ccccc1 | – |
| > 10000 | 33000 | O=C(O)c1ccc(Cc2c(CCNS(=O)(=O)Cc3ccccc3)n(C(c3ccccc3)c3ccccc3)c3ccc(Cl)cc23)cc1 | – |
| 360 | 220 | O=C(O)c1ccc(OCCc2c(CCNS(=O)(=O)Cc3cccnc3)n(C(c3ccccc3)c3ccccc3)c3ccc(Cl)cc23)cc1 | – |
| 30 | 85 | O=C(O)c1ccc(OCCc2c(CCNS(=O)(=O)Cc3ccccc3[N+](=O)[O-])n(C(c3ccccc3)c3ccccc3)c3ccc(Cl)cc23)cc1 | – |
